The results in this text go back to ChEMBL document CHEMBL5705888, “Substrate specificity and inhibitors of LRRK2, a protein kinase mutated in Parkinson's disease” (Biochem J, 2009).

The structures appear in SMILES notation. Calls of active or inactive are those of the source. The calls are words filed in the database; no cut-off is given here.

For orientation: inhibition means the drop in the measured response relative to a control, in per cent. For orientation: residual activity means the signal under treatment as a percentage of the control signal.

Assay [1] has as its target Leucine-rich repeat serine/threonine-protein kinase 2 (Homo sapiens, UniProt Q5S007). As to the kind of experiment: Inhibition of LRRK2 in human HEK293 cells assessed as inhibition of ERM phosphorylation at 10 uM incubated for 1 hr using LRRKtide as substrate in presence of sunitinib by immunoblot analysis. The assay is classed as cell-based. Put shortly:
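SDS lysates were run on 4–12% gels and immunoblotted for ERM phosphorylation with pan-phospho-ERM antibody (1 μg/ml, with 10 μg/ml LRRKtide in blocking milk/TBST).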
(In general: Immunoblotting shows a protein as a band on a membrane.)

The target in assay [2] is Serine/threonine-protein kinase Chk1 (Homo sapiens) (UniProt O14757). Nature of the assay: Inhibition of CHK1 (unknown origin) at 1 uM incubated for 30 mins in presence of [gamma-33P]ATP by multidrop micro reagent based assay relative to control; values are per cent of control.
Assay [3] deals with Serine/threonine-protein kinase pim-2 (Homo sapiens) (UniProt Q9P1W9). As to the kind of experiment: Inhibition of PIM2 (unknown origin) at 1 uM incubated for 30 mins in presence of [gamma-33P]ATP by multidrop micro reagent based assay relative to control; values are per cent of control.
The target of assay [4] is Leucine-rich repeat serine/threonine-protein kinase 2 (Mus musculus) (UniProt Q5S006). Nature of the assay: Inhibition of LRRK2 in mouse Swiss-3T3 cells at 2 uM using Nictide as substrate by immunoblot analysis. The assay is classed as cell-based.
Assay [5] relates to Leucine-rich repeat serine/threonine-protein kinase 2 (Homo sapiens), Q5S007 [G2019S]. Nature of the assay: Inhibition of LRRK2 G2019S mutant (unknown origin) at 10 uM incubated for 30 mins in presence of [gamma-33P]ATP by multidrop micro reagent based assay relative to control.
Assay [6] deals with Serine/threonine-protein kinase D1 (Homo sapiens) (UniProt Q15139). As to the kind of experiment: Residual activity of PKD1 (unknown origin) at 10 uM incubated for 30 mins in presence of [gamma-33P]ATP by multidrop micro reagent based assay relative to control.
Assay [7] addresses Maternal embryonic leucine zipper kinase (Homo sapiens) (UniProt Q14680). As to the kind of experiment: Inhibition of MELK (unknown origin) at 10 uM incubated for 30 mins in presence of [gamma-33P]ATP by multidrop micro reagent based assay relative to control; values are per cent of control.
Assay [8] has as its target Serine/threonine-protein kinase pim-3 (Homo sapiens) (UniProt Q86V86). Nature of the assay: Inhibition of PIM3 (unknown origin) at 10 uM incubated for 30 mins in presence of [gamma-33P]ATP by multidrop micro reagent based assay relative to control; values are per cent of control.
For assay [9], the target named is Serine/threonine-protein kinase PAK 5 (Homo sapiens) (UniProt Q9P286). Nature of the assay: Inhibition of PAK5 (unknown origin) at 10 uM incubated for 30 mins in presence of [gamma-33P]ATP by multidrop micro reagent based assay relative to control; values are per cent of control.
Assay [10] deals with T1, Dual specificity tyrosine-phosphorylation-regulated kinase 2 (Homo sapiens) (UniProt Q92630).
T1 sequence (whole entry): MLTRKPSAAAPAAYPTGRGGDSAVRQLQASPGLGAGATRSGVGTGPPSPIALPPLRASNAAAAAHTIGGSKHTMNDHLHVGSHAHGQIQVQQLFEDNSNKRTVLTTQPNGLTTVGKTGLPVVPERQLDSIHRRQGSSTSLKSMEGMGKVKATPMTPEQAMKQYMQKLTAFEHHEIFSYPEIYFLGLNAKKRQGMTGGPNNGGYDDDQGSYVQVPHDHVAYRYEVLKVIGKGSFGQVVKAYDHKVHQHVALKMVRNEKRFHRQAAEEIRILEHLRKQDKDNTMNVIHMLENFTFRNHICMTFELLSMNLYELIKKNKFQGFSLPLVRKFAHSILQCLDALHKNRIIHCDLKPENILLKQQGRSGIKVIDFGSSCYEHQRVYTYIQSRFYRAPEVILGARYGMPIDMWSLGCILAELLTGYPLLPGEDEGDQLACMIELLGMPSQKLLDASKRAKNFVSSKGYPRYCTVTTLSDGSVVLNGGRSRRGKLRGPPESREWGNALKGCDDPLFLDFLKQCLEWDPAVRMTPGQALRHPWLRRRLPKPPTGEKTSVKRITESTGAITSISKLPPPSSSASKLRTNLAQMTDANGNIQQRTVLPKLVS
As to the kind of experiment: Inhibition of DYRK2 (unknown origin) at 10 uM incubated for 30 mins in presence of [gamma-33P]ATP by multidrop micro reagent based assay relative to control; values are per cent of control.

Assay [11] addresses T2, Ephrin type-B receptor 3 (Homo sapiens) (UniProt P54753).
T2 sequence (whole entry): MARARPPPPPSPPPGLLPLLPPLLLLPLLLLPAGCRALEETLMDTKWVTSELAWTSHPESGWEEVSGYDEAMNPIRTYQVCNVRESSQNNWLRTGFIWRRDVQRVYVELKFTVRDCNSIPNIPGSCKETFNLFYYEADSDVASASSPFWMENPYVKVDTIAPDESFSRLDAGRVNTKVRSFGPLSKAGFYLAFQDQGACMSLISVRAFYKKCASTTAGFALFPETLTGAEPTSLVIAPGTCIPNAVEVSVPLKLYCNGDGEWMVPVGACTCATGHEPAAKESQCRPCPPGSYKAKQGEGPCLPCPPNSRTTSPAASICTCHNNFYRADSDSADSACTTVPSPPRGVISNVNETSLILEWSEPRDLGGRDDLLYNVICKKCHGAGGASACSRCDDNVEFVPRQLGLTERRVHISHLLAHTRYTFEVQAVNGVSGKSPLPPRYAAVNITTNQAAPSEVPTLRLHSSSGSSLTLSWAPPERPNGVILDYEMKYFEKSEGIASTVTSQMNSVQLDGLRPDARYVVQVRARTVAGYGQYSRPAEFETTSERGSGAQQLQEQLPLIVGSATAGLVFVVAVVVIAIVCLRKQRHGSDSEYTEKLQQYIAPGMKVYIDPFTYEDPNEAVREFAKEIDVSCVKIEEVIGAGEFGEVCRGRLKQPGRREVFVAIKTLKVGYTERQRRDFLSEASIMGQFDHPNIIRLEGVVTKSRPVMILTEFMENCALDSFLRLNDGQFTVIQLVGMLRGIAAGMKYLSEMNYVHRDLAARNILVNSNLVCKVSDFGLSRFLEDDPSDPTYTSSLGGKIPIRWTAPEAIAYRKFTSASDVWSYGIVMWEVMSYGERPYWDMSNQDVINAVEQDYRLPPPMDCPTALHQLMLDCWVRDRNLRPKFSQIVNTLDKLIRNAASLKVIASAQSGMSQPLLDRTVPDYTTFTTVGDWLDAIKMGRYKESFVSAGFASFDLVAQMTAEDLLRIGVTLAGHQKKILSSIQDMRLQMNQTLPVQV
As to the kind of experiment: Inhibition of EPH-B3 (unknown origin) at 10 uM incubated for 30 mins in presence of [gamma-33P]ATP by multidrop micro reagent based assay relative to control; values are per cent of control.

Chain of Leucine-rich repeat serine/threonine-protein kinase 2 (Homo sapiens), Q5S007 [G2019S] (Q5S007 whole entry G2019S): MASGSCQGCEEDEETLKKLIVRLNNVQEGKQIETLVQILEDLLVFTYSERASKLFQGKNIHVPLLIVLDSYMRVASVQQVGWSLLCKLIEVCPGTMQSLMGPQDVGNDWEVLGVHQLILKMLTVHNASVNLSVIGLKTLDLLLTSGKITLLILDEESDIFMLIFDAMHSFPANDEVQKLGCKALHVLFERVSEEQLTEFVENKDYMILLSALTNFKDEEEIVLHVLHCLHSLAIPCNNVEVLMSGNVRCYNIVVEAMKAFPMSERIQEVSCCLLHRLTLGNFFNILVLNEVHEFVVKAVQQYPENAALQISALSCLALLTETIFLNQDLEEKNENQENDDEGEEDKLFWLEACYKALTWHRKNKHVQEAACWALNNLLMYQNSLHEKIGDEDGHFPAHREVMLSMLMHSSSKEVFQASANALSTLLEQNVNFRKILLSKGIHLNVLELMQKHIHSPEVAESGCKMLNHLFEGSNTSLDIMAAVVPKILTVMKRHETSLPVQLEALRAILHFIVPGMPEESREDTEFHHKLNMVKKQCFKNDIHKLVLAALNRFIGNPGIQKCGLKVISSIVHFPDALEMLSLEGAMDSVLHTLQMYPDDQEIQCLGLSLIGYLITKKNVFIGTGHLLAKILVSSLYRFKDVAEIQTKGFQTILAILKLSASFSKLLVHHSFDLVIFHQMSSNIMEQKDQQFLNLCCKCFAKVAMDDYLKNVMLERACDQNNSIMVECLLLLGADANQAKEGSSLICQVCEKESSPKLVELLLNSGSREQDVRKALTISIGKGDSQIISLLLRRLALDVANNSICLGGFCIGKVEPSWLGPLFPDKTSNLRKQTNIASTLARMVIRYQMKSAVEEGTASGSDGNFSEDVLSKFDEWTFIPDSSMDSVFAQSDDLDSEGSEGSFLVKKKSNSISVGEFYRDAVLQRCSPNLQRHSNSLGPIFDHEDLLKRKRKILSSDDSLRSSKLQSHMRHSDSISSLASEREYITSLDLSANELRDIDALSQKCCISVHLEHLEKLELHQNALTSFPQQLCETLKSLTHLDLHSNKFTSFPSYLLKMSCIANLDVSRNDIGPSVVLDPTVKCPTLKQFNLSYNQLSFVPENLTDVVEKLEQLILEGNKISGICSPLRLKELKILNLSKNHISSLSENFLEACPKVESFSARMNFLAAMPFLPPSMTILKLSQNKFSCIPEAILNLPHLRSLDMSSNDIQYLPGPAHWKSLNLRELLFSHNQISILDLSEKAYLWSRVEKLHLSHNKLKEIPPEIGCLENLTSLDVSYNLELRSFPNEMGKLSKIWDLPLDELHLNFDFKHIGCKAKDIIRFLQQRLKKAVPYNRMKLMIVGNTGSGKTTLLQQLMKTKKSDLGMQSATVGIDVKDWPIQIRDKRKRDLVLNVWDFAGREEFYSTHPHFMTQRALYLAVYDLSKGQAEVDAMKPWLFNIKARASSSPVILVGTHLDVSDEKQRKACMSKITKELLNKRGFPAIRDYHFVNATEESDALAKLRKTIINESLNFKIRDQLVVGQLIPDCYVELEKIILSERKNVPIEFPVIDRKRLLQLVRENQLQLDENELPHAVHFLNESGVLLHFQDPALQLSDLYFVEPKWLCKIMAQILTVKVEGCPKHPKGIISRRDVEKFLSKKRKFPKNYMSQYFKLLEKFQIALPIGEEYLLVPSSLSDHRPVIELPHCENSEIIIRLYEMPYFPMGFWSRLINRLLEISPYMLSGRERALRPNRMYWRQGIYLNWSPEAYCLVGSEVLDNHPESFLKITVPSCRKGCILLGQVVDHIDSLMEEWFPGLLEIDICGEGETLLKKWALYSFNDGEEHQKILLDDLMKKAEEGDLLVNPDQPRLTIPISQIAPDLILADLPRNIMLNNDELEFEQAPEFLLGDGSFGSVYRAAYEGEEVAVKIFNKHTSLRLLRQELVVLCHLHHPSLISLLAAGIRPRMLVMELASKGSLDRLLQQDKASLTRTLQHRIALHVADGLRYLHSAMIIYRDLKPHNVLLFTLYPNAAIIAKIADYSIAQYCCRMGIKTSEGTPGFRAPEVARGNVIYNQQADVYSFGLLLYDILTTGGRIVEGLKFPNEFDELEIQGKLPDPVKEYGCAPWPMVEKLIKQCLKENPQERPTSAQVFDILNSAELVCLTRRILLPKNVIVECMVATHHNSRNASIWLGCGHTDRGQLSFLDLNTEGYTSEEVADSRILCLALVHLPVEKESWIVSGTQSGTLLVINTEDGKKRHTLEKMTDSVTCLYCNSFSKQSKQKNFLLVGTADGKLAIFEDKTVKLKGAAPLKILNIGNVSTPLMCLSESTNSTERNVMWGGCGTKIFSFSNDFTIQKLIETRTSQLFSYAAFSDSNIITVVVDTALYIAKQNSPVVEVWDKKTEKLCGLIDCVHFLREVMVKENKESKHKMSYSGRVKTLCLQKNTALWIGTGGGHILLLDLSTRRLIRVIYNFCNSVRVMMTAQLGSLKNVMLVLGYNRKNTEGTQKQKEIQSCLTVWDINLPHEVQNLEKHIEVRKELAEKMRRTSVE
Chain of Serine/threonine-protein kinase PAK 5 (Homo sapiens) (Q9P286 whole entry, looked up): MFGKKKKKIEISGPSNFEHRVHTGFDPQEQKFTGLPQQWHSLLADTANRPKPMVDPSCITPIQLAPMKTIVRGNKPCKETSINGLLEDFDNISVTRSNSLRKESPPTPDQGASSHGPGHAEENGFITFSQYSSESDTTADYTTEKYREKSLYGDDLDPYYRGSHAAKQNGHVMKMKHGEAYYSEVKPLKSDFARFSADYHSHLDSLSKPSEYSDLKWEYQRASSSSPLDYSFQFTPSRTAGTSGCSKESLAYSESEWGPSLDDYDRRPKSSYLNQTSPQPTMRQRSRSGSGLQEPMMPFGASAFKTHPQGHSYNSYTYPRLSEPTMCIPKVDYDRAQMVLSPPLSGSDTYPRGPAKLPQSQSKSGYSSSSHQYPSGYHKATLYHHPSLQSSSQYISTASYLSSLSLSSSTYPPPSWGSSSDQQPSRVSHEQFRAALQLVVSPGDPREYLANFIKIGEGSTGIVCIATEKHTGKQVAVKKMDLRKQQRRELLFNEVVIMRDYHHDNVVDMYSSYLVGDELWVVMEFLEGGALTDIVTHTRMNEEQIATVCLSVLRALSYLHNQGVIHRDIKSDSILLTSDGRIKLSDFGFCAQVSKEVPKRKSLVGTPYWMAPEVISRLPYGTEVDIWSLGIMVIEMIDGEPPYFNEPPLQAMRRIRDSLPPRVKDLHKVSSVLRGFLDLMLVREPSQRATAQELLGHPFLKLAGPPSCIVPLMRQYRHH
Chain of Leucine-rich repeat serine/threonine-protein kinase 2 (Q5S007 whole entry): as the sequence (Q5S007 whole entry G2019S) above, with S2019G counted along it
Chain of Serine/threonine-protein kinase pim-2 (Homo sapiens) (Q9P1W9 whole entry, looked up): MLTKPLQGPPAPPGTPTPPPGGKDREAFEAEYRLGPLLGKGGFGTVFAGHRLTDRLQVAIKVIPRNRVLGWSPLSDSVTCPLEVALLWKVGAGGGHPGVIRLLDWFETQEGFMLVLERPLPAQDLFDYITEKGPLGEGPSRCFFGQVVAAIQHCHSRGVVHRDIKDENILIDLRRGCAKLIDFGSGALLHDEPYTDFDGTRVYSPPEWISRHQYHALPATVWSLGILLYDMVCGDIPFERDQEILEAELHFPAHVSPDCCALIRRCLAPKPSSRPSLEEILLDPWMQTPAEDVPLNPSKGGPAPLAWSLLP
Chain of Serine/threonine-protein kinase D1 (Homo sapiens) (Q15139 whole entry, looked up): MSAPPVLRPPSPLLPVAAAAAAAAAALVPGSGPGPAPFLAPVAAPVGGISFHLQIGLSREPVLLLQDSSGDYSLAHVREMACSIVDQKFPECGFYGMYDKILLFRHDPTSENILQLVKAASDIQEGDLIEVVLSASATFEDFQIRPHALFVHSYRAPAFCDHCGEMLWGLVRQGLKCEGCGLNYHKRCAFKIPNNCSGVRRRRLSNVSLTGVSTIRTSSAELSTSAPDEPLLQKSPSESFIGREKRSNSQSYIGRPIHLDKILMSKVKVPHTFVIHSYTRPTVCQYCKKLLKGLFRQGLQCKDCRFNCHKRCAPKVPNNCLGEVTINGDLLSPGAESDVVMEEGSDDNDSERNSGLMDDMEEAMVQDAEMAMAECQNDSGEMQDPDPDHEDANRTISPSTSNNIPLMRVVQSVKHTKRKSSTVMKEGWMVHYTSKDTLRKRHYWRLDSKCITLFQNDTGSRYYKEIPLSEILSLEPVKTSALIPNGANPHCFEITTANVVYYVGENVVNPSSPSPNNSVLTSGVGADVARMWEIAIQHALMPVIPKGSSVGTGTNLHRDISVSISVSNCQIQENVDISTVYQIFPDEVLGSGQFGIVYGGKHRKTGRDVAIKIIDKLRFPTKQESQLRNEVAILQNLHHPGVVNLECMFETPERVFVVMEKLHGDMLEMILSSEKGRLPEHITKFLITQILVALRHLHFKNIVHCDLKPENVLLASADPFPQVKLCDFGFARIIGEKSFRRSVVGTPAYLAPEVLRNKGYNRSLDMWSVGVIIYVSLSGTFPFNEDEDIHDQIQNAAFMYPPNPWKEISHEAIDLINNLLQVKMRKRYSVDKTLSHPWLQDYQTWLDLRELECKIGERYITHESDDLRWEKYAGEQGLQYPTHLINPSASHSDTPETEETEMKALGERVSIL

For `CC1=C(C(=O)Nc2cc3cn[nH]c3cc2F)C(c2ccc(C(F)(F)F)cc2)CC(=O)N1` (centres undefined), the inhibition result in assay [1] is “inactive”. Further, the residual activity in [2] was 111%; in [3], 106%.
Regarding `Cc1cncc2cccc(S(=O)(=O)N3CCCNC[C@@H]3C)c12`, the inhibition entry in [4] is “Active”.
As to `C[C@@H](N)[C@H]1CC[C@H](C(=O)Nc2ccncc2)CC1`, in assay [5], the inhibition worked out at 11%. Moreover, the residual activity turned out to be 89% in [6]; 79% in [7]; 87% in assay [8]; 101% in assay [9]; 92% in assay [10].
Turning to `O=S(=O)(c1cccc2cnccc12)N1CCCNCC1` [FASUDIL], in assay [5], the inhibition was found to be 67%. For the same compound, the residual activity was 112% in assay [9], 80% in assay [10] and 65% in assay [11].
